Source: article PMC4241044 (Journal of Clinical Pharmacology, 2014)
Read-outs that look alike come from different tables or passages of the source. Marks after values point to notes of the source that are not given here.

How the values were obtained:
[1] = format: in vivo, human; conditions: for AUC(0-inf) / Cmax / Vd/F / Tmax / half-life: human, plasma, oral; for Tmax: median (minimum–maximum); for half-life: t½; for increase in AUC∞ / increase in Cmax: compared with normal renal function; for DNAUC∞ (dose-normalized AUC∞) / DNCmax (dose-normalized Cmax): dose-normalized to 10 mg
Safety and tolerability = format: in vivo, human
Procedure, shortened: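 Monitoring was continuous and covered bleeding events and other treatment-emergent adverse events, with severity and relation to study drugs. Vital signs, ECG, haematology, clinical chemistry, PT/aPTT and urinalysis were checked, plus regular physical examinations. Subjects were grouped by Cockcroft–Gault CLCR. […] Analysis included all subjects receiving ≥1 study-drug dose.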

[2] = previous study, cited from earlier work
[3] = Rivaroxaban urine pharmacokinetics; format: in vivo, human; conditions: arithmetic mean (SD); for CL renal: human, urine and plasma, oral, CLR, renal clearance
[4] = 2.5–10 mg dose range under fasting conditions and 10–20 mg dose range under fed conditions; ref previous Phase I studies; cited from earlier work
[5] = steady-state erythromycin; previous Phase I drug–drug interaction study; cited from earlier work
prothrombin time (PT) = assay: Prothrombin time prolongation in plasma; format: in vivo, human
Procedure, shortened: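 Subjects were grouped by mean of two Cockcroft–Gault CLCR estimates: ≥80 (normal), 50–79 (mild) and 30–49 mL/min (moderate). […] PT blood was drawn at −1 h (baseline) and 0.5–48 h post-dose. […] Log-transformed geometric mean ratios with 90% CI; completers only.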

[6] = cited from earlier work
Factor Xa activity = Factor Xa activity (Homo sapiens, UniProt P00742); assay: Factor Xa inhibition in plasma; format: in vivo
[7] = Erythromycin trough plasma concentrations, attainment of steady state; format: in vivo, human; conditions: erythromycin 500 mg tid, visual inspection
Procedure, shortened: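 Erythromycin 500 mg tid was given for 6 days in treatment periods 2 and 3. Trough plasma was sampled before the morning erythromycin dose on days 2–6 and on the morning of day 7, then stored frozen. Assay was LC/MS/MS after methanol protein precipitation, on a reverse-phase column at 40 °C. Steady state was judged visually from concentration–time plots.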

[8] = Mild RI, rivaroxaban 10 mg + erythromycin 500 mg tid
[9] = Moderate RI, rivaroxaban 10 mg + erythromycin 500 mg tid
[10] = 10 mg, geometric mean, Normal RF, rivaroxaban 10 mg
[11] = 10 mg, rivaroxaban 10 mg, mild renal impairment, arithmetic mean (SD)
[12] = rivaroxaban 5 mg + erythromycin 500 mg tid, mild renal impairment, arithmetic mean (SD)
[13] = rivaroxaban 5 mg + erythromycin 500 mg tid, moderate renal impairment, arithmetic mean (SD)
[14] = rivaroxaban 10 mg + erythromycin 500 mg tid, normal renal function, arithmetic mean (SD)
[15] = rivaroxaban 10 mg + erythromycin 500 mg tid, moderate renal impairment, arithmetic mean (SD)
[16] = rivaroxaban 5 mg + erythromycin 500 mg tid, mild renal impairment
[17] = rivaroxaban 10 mg + erythromycin 500 mg tid, moderate renal impairment
[18] = mild renal impairment, rivaroxaban 10 mg with steady-state erythromycin, rivaroxaban 10 mg alone
[19] = mild renal impairment, rivaroxaban 10 mg
[20] = moderate renal impairment, rivaroxaban 10 mg with steady-state erythromycin, rivaroxaban 10 mg alone
[21] = moderate renal impairment, rivaroxaban 10 mg
[22] = rivaroxaban 5 mg + erythromycin 500 mg tid, moderate renal impairment
[23] = rivaroxaban 10 mg + erythromycin 500 mg tid, mild renal impairment
[24] = rivaroxaban 10 mg + erythromycin 500 mg tid, normal renal function
[25] = mild renal impairment vs normal renal function, rivaroxaban 10 mg
[26] = moderate renal impairment vs normal renal function, rivaroxaban 10 mg
[27] = normal renal function, rivaroxaban 10 mg + erythromycin vs rivaroxaban alone

Factor Xa activity, sequence (P00742 235-488 limits assumed): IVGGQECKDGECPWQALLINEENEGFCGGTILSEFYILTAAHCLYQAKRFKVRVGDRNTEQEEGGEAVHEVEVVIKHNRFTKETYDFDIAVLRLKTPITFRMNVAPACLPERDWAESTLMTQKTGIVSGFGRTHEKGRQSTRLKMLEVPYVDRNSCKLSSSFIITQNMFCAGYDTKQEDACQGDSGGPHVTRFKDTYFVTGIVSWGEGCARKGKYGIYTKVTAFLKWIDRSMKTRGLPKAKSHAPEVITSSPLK
Factor Xa activity, sequence (P00742 41-179 partner limits assumed): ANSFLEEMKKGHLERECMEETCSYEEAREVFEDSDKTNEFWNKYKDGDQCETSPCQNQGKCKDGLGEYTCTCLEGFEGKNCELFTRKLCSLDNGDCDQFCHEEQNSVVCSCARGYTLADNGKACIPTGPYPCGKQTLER

## O=C(NC[C@H]1CN(c2ccc(N3CCOCC3=O)cc2)C(=O)O1)c1ccc(Cl)s1 [Rivaroxaban, rivaroxaban]
[1]; [8]
  AUC∞, geometric mean: 3,078.7 ng · h/mL
  Cmax, geometric mean: 277.2 ng/mL
[1]; [9]
  Cmax, geometric mean: 292.42 ng/mL
[1]; Moderate RI, rivaroxaban 10 mg + erythromycin 500 mg tid, n = 7
  AUC∞, geometric mean: 3,475.5 ^a ng · h/mL
[1]; Normal RF, rivaroxaban 10 mg
  Cmax, geometric mean: 178.17 ng/mL
[1]; 10 mg, geometric mean, Mild RI, rivaroxaban 10 mg
  AUC(0-inf): 2000 ng·h/mL
[1]; 10 mg, geometric mean, Moderate RI, rivaroxaban 10 mg
  AUC(0-inf): 2040 ng·h/mL
[1]; [10]
  AUC(0-inf): 1750 ng·h/mL
  Cmax: 178 ng/mL
[1]; [11]
  AUC(0-inf): 2020 ng·h/mL
  Vd/F: 77.3 L
  half-life: 9.9 h
[1]; 10 mg, rivaroxaban 10 mg, mild renal impairment
  Tmax: 3 h
[1]; 10 mg, rivaroxaban 10 mg, moderate renal impairment
  Tmax: 3 h
[1]; [12]
  AUC(0-inf): 1970 ng·h/mL
  Vd/F: 37.5 L
  DNAUC∞ (dose-normalized AUC∞): 3,935 (1,671) ng · h/mL
  DNCmax (dose-normalized Cmax): 358 (109) ng/mL
[1]; [13]
  AUC(0-inf): 1980 ng·h/mL
  half-life: 10 h
  DNAUC∞ (dose-normalized AUC∞): 3,961 (1,020) ng · h/mL
  DNCmax (dose-normalized Cmax): 329 (104) ng/mL
[1]; [14]
  AUC(0-inf): 2470 ng·h/mL
  Cmax: 256 ng/mL
  Vd/F: 44.2 L
[1]; [15]
  Cmax: 323 ng/mL
  Vd/F: 40.9 L
[1]; rivaroxaban 10 mg + erythromycin 500 mg tid, mild renal impairment, arithmetic mean (SD)
  Vd/F: 46 L
[1]; [16]
  Tmax: 3 h
[1]; [17]
  Tmax: 3 h
[1]; [18]
  increase in AUC∞: approximately 76%
  increase in Cmax: ~56%
[1]; [19]
  increase in AUC∞: approximately 15%
  increase in Cmax: ~23%
[1]; [20]
  increase in AUC∞: ~99%
  increase in Cmax: ~64%
[1]; [21]
  increase in AUC∞: approximately 17%
  increase in Cmax: ~36%
Safety and tolerability; 1 NRF, 3 moderate RI, all mild in intensity, of 29 enrolled
  subjects reporting bleeding events: Four
Safety and tolerability; single dose 5 mg or 10 mg, regardless of renal function and erythromycin co-administration
  tolerability: well tolerated
[2]; mild renal impairment vs normal renal function
  increase in AUC∞: approximately 44%
[2]; moderate renal impairment vs normal renal function
  increase in AUC∞: ~52%
[3]; [16]
  CL renal: 15.9 mL/min
  Ae, cumulative amount excreted into the urine over 48 hours: 1.56 (0.692) mg
[3]; [22]
  CL renal: 9.25 mL/min
  Ae, cumulative amount excreted into the urine over 48 hours: 1.04 (0.531) mg
[3]; [23]
  CL renal: 19.2 mL/min
  Ae, cumulative amount excreted into the urine over 48 hours: 3.29 (0.893) mg
[3]; [17]
  CL renal: 13.3 mL/min
  Ae, cumulative amount excreted into the urine over 48 hours: 2.74 (1.10) mg
[3]; [24]
  CL renal: 34.3 mL/min
  Ae, cumulative amount excreted into the urine over 48 hours: 4.80 (0.851) mg
[3]; rivaroxaban 10 mg, mild renal impairment
  Ae, cumulative amount excreted into the urine over 48 hours: 2.49 (0.697) ^a mg
[3]; rivaroxaban 10 mg, moderate renal impairment
  Ae, cumulative amount excreted into the urine over 48 hours: 1.30 (0.654) mg
[3]; rivaroxaban 10 mg, normal renal function
  Ae, cumulative amount excreted into the urine over 48 hours: 3.51 (0.773) mg
[4]
  dose proportionality (based on AUC): dose-proportional
[5]
  increase in AUC∞: approximately 34%
  increase in Cmax: approximately 34%
Prothrombin time (PT); [8]
  Prothrombin time AUC0–48h, geometric mean: 118.7
  Prothrombin time Emax, geometric mean: 9.85
Prothrombin time (PT); [9]
  Prothrombin time AUC0–48h, geometric mean: 115.1
  Prothrombin time Emax, geometric mean: 10.02
Prothrombin time (PT); Normal RF, rivaroxaban 10 mg
  Prothrombin time AUC0–48h, geometric mean: 67.82
  Prothrombin time Emax, geometric mean: 8.24
Prothrombin time (PT); [25]
  increase in PT Emax: ~5%
Prothrombin time (PT); [26]
  change in PT AUC0–48h: did not seem to change significantly
  change in PT Emax: did not seem to change significantly
Prothrombin time (PT); [27]
  increase in PT AUC0–48h: approximately 22%
  increase in PT Emax: ~10%
[6]
  dose metabolized via CYP2J2: 14%
  dose metabolized via CYP3A4/3A5: approximately 18%
  dose metabolized via CYP-independent hydrolysis: 14%
  drug excreted unchanged by the kidneys: approximately 36%
[6]; via CYP3A4/3A5, CYP2J2 and CYP-independent mechanisms
  fraction of the absorbed dose hepatically metabolized: approximately two-thirds
[6]; via P-gp-mediated and ABCG2-mediated secretion
  fraction of the absorbed dose eliminated as unchanged drug in the urine: third
Factor Xa activity; [9]
  Factor Xa inhibition AUC0–48h, geometric mean: 842.3
  Factor Xa inhibition Emax, geometric mean: 53.61
Factor Xa activity; Normal RF, rivaroxaban 10 mg
  Factor Xa inhibition AUC0–48h, geometric mean: 593.43
  Factor Xa inhibition Emax, geometric mean: 39.38
Factor Xa activity; [25]
  increase in Factor Xa inhibition AUC0–48h: approximately 16%
  increase in Factor Xa inhibition Emax: ~17%
Factor Xa activity; [26]
  increase in Factor Xa inhibition AUC0–48h: approximately 3%
  increase in Factor Xa inhibition Emax: ~17%
Factor Xa activity; [27]
  Factor Xa inhibition AUC0–48h lower by: approximately 8%
  increase in Factor Xa inhibition Emax: approximately 18%

## CC[C@H]1OC(=O)[C@H](C)[C@@H](O[C@H]2C[C@@](C)(OC)[C@@H](O)[C@H](C)O2)[C@H](C)[C@@H](O[C@@H]2O[C@H](C)C[C@H](N(C)C)[C@H]2O)[C@](C)(O)C[C@@H](C)C(=O)[C@H](C)[C@@H](O)[C@]1(C)O [erythromycin]
[7]
  attainment of steady-state plasma concentrations: obtained by the morning of day 5
